# In ChEMBL document CHEMBL5653631, “A Potent and Selective ULK1 Inhibitor Suppresses Autophagy and Sensitizes Cancer Cells to Nutrient Stress” (iScience, 2018):
# Key:
# Homo sapiens = organism: Homo sapiens; assay: Inhibition of human recombinant CK1d at 500 nM related to control ULK1
# [1] = target: Tyrosine-protein kinase Blk (Homo sapiens) (UniProt P51451); assay: Inhibition of human recombinant BLK at 500 nM in presence of ATP by radiometric assay relative to control
# How it was run: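 Part of a radiometric in vitro activity panel of 327 recombinant human kinases. Each kinase was tested in duplicate at one inhibitor concentration. Activity remaining was expressed as a percentage of the vehicle control, and percent inhibition was taken as 100 minus that value.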
# [2] = target: Serine/threonine-protein kinase mTOR (Homo sapiens) (UniProt P42345); assay: Inhibition of human recombinant FRAP at 500 nM in presence of ATP by radiometric assay relative to control
# [3] = target: T1, Mitogen-activated protein kinase kinase kinase 3 (Homo sapiens) (UniProt Q99759); assay: Inhibition of human recombinant MAP3K3 at 500 nM related to control ULK1
# T1 sequence (whole entry): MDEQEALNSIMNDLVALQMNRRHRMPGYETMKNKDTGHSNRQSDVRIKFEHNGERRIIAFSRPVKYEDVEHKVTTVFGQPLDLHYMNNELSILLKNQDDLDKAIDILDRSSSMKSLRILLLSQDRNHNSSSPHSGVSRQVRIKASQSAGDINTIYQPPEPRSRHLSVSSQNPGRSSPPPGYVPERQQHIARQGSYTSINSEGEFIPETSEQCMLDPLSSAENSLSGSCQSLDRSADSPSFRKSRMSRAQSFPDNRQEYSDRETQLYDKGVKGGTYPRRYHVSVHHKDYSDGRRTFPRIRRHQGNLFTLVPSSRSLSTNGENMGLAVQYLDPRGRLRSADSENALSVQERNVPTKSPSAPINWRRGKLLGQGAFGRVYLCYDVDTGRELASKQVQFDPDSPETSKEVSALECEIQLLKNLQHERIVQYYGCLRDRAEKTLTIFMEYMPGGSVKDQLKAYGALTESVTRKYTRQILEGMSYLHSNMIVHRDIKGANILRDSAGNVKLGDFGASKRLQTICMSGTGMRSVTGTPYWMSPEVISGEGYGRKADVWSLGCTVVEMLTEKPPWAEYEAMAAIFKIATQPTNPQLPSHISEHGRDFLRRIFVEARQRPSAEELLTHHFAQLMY
# [4] = target: Proto-oncogene tyrosine-protein kinase receptor Ret (Homo sapiens) (UniProt P07949); assay: Inhibition of human recombinant RET at 500 nM in presence of ATP by radiometric assay relative to control
# Sequence of Proto-oncogene tyrosine-protein kinase receptor Ret (Homo sapiens) (P07949 whole entry): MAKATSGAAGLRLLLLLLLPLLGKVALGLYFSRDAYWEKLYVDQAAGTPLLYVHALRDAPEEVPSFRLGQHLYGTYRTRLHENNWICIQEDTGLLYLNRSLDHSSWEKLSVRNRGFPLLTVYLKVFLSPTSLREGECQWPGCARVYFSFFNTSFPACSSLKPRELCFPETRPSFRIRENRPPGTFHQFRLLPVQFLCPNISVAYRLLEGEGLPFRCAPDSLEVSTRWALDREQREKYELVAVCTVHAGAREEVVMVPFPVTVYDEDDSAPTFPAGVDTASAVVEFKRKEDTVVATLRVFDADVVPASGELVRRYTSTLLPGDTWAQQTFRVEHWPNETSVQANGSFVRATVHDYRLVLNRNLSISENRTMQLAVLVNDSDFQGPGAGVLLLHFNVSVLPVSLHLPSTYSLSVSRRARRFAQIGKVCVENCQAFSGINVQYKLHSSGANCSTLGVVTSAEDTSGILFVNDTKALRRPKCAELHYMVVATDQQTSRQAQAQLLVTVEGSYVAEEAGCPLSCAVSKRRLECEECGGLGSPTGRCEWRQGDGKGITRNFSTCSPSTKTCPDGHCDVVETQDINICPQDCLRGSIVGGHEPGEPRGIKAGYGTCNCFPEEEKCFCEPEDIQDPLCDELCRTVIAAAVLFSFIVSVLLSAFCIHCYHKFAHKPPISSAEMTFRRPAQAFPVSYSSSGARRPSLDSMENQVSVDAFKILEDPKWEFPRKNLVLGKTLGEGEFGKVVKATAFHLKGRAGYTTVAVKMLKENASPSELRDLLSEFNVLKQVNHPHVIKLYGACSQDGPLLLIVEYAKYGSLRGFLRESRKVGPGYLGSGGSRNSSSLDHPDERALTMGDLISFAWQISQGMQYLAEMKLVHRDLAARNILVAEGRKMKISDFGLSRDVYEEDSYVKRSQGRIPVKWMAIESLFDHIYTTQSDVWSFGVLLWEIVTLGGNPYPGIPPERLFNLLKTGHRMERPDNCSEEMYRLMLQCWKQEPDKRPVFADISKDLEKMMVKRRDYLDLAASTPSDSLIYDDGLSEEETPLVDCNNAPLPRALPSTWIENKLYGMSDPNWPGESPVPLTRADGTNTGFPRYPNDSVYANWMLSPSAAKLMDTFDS
# [5] = target: Serine/threonine-protein kinase SIK1 (Homo sapiens) (UniProt P57059); assay: Inhibition of human recombinant SIK at 15 nM in presence of ATP by radiometric assay relative to control
# Sequence of Serine/threonine-protein kinase SIK1 (Homo sapiens) (P57059 whole entry): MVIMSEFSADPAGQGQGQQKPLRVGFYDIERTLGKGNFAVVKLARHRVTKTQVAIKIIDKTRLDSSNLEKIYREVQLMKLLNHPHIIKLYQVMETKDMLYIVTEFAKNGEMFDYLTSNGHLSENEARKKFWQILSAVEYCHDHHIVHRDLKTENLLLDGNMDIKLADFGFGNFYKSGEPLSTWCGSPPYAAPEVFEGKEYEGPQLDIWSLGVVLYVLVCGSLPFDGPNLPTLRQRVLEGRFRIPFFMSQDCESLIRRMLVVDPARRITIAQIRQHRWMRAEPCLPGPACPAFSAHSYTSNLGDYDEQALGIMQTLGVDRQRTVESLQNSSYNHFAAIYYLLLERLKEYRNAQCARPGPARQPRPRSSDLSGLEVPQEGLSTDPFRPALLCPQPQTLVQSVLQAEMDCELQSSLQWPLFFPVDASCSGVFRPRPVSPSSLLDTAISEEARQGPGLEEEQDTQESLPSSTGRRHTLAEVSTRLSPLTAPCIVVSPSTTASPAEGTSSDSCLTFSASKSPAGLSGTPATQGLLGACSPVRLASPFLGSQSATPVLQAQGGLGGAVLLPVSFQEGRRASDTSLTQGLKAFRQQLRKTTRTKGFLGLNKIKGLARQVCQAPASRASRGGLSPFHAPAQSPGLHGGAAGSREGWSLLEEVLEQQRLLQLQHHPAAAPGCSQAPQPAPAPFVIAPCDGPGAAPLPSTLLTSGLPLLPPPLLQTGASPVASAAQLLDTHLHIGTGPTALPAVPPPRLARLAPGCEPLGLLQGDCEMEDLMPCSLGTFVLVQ
# [6] = target: T2, Serine/threonine-protein kinase Sgk2 (Homo sapiens) (UniProt Q9HBY8); assay: Inhibition of human recombinant SGK2 at 40 nM in presence of ATP by radiometric assay relative to control
# T2 sequence (whole entry): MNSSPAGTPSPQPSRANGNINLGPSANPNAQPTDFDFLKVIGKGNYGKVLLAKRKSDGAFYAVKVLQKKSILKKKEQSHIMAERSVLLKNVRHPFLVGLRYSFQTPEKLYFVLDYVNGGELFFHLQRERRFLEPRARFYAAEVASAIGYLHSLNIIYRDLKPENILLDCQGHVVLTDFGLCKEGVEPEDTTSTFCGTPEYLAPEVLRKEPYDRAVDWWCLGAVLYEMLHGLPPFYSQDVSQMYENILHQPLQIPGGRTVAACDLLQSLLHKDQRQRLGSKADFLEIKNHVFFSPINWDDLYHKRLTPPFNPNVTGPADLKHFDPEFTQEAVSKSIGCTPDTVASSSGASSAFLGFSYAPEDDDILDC
# [7] = target: Casein kinase II subunit alpha' (Homo sapiens) (UniProt P19784); assay: Inhibition of human recombinant CK2a2 at 40 nM in presence of ATP by radiometric assay relative to control
# Sequence of Casein kinase II subunit alpha' (Homo sapiens) (P19784 whole entry, looked up): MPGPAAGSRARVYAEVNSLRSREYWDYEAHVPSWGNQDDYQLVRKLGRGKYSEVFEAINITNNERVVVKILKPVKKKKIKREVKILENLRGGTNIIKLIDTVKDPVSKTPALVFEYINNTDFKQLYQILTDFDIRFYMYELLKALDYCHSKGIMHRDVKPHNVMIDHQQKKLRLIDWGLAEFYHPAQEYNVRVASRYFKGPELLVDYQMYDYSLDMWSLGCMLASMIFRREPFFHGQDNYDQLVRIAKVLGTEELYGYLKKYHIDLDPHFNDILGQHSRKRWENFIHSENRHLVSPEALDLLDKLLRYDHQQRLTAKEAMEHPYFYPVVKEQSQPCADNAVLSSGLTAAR
# [8] = target: Cyclin-dependent kinase 4 (Homo sapiens) (UniProt P11802); assay: Inhibition of human recombinant CDK4 at 40 nM in presence of ATP by radiometric assay relative to control
# Sequence of Cyclin-dependent kinase 4 (Homo sapiens) (P11802 whole entry): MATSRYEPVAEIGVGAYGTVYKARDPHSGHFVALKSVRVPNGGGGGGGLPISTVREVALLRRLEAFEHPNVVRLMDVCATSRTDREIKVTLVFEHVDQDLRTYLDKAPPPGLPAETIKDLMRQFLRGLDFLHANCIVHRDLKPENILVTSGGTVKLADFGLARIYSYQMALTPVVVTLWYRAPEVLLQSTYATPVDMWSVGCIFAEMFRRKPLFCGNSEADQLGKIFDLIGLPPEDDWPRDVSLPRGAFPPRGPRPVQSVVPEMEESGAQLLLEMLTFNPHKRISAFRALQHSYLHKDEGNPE
# [9] = target: T3, Serine/threonine-protein kinase TAO2 (Homo sapiens) (UniProt Q9UL54); assay: Inhibition of human recombinant TAO2 at 40 nM in presence of ATP by radiometric assay relative to control
# T3 sequence (whole entry): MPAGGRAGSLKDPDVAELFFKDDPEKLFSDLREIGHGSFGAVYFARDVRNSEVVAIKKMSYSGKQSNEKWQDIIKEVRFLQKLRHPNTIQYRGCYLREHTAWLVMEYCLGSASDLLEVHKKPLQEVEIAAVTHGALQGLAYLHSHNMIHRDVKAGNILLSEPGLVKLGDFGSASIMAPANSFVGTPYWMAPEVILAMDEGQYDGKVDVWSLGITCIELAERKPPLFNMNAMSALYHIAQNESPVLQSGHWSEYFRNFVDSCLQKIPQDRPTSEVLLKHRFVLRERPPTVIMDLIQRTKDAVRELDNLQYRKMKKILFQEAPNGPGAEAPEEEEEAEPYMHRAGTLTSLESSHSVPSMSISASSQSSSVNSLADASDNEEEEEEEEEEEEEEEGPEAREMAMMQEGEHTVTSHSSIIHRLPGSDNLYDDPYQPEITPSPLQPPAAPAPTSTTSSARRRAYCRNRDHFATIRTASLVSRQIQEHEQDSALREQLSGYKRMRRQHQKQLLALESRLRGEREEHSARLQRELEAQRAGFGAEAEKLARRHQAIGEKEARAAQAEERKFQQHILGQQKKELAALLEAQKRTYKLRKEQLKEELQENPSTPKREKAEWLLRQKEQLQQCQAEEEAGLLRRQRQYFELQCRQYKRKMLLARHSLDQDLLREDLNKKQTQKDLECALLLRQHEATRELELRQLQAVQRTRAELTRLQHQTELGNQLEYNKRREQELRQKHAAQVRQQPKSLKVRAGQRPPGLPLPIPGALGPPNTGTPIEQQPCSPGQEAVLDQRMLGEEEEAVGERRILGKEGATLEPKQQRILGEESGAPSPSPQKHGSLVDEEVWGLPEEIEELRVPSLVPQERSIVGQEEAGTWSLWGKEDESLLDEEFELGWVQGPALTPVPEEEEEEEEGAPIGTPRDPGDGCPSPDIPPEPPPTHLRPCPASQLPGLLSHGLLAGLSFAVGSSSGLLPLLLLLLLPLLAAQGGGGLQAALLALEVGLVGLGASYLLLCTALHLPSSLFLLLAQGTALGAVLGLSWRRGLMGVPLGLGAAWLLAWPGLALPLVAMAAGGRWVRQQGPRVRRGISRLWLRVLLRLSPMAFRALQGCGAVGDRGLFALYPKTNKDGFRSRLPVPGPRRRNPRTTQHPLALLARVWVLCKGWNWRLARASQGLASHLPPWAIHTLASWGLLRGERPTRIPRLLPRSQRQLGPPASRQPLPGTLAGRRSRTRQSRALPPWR
# Sequence of Tyrosine-protein kinase Blk (Homo sapiens) (P51451 2-505 limits assumed): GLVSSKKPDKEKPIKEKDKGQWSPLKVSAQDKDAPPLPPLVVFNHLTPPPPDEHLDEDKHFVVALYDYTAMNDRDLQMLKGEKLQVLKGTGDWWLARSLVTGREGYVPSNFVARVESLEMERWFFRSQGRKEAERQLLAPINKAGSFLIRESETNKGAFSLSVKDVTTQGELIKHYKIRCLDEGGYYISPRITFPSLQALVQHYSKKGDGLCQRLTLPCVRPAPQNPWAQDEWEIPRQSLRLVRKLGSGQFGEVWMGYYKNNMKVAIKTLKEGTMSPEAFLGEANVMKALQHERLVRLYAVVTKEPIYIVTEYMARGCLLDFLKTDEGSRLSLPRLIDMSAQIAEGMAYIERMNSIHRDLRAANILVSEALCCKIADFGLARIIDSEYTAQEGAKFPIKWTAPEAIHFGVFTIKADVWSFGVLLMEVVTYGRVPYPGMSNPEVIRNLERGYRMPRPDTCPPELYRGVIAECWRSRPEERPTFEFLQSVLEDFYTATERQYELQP
structure (smiles),measurement,setting,value
CNC(=O)c1ccccc1Oc1nc(Nc2cc(OC)c(OC)c(OC)c2)ncc1Br,fold change (FC),Homo sapiens,0.14
same,inhibition,[1],29%
same,inhibition,[2],0%
same,fold change (FC),[3],0
same,inhibition,[4],3%
CC(C)[C@H](NC(=O)c1cc(-c2cnn3cc(-c4ccc(OCCN5CCCCC5)cc4)cnc23)cs1)C(F)(F)F,inhibition,[5],74%
O=C(N[C@@H](C1CC1)C(F)(F)F)c1cc(-c2cnn3cc(-c4ccc(F)cc4)cnc23)cs1,inhibition,[6],12%
same,inhibition,[7],8%
same,inhibition,[8],0%
same,inhibition,[9],3%
